Converted amounts (≈) assume the structure as drawn.
Assays:
Aspergillus niger [1] = assay: Antifungal activity against Aspergillus niger; assay type: functional
Outline: (§1)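 Agar dilution MIC. Twofold serial drug dilutions in yeast nitrogen base medium with 1% dextrose, 0.15% asparagine and 1.5% agar. Agar surfaces inoculated using a Steers multiple inocula replicator, then incubated at 35 °C for 24-48 h. MIC was recorded as the lowest concentration inhibiting visible growth. Amphotericin B, miconazole and nystatin served as controls.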

Candida albicans [2] = assay: Antifungal activity against Candida stellatoidea; assay type: functional; outline: as §1
Kluyveromyces marxianus = assay: Antifungal activity against Candida pseudotropicalis; assay type: functional; outline: as §1
Candida albicans [3] = assay: Antifungal activity against Candida albicans; assay type: functional; outline: as §1
Diutina rugosa = assay: Antifungal activity against Candida rugosa; assay type: functional; outline: as §1
Candida tropicalis = assay: Antifungal activity against Candida tropicalis; assay type: functional; outline: as §1
Trichophyton benhamiae = assay: Antifungal activity against Trichophyton mentagrophytes; assay type: functional, trychophyton mentagrophytes; outline: as §1
Trichophyton rubrum = assay: Antifungal activity against Trichophyton rubrum; assay type: functional; outline: as §1
Mucor fragilis = assay: Antifungal activity against Mucor fragilis; assay type: functional; outline: as §1
Aspergillus niger [4] = assay: Antifungal activity against Aspergillus niger; Range is 64-128; assay type: functional; outline: as §1
Candida parapsilosis = assay: Antifungal activity against Candida parapsilosis; assay type: functional; details: Lodderomyces parapsilosis; outline: as §1
Aspergillus niger [5] = assay: Antifungal activity against Aspergillus niger; Range is 16-32; assay type: functional; outline: as §1
Candida albicans [6] = assay: Antifungal activity against Candida albicans; Range is 8-16; assay type: functional; outline: as §1

| SMILES | MIC (Aspergillus niger [1]) [µg/mL] | MIC (Candida albicans [2]) [µg/mL] | MIC (Kluyveromyces marxianus) [µg/mL] | MIC (Candida albicans [3]) [µg/mL] | MIC (Diutina rugosa) [µg/mL] | MIC (Candida tropicalis) [µg/mL] | MIC (Trichophyton benhamiae) [µg/mL] | MIC (Trichophyton rubrum) [µg/mL] | MIC (Mucor fragilis) [µg/mL] | MIC (Aspergillus niger [4]) [µg/mL] | MIC (Candida parapsilosis) [µg/mL] | MIC (Aspergillus niger [5]) [µg/mL] | MIC (Candida albicans [6]) [µg/mL] |
| --- | --- | --- | --- | --- | --- | --- | --- | --- | --- | --- | --- | --- | --- |
| Cc1cc2nnc(-c3ccc(F)cc3)nc2c(C)n1 | 128 (≈ 503 µM) | > 128 | 128 (≈ 503 µM) | 128 (≈ 503 µM) | > 128 | 128 (≈ 503 µM) | 64 (≈ 252 µM) | 64 (≈ 252 µM) | 64 (≈ 252 µM) |  |  |  |  |
| CN1CCN(/C=C/c2nnc3ccncc3n2)CC1 |  | 32 (≈ 125 µM) | 128 (≈ 499 µM) | 128 (≈ 499 µM) | 32 (≈ 125 µM) | 128 (≈ 499 µM) |  |  | 128 (≈ 499 µM) | 64 (≈ 250 µM) |  |  |  |
| Cc1nc(C)c2nc(-c3ccc(F)cc3)nnc2c1N | > 128 | > 128 |  | > 128 | > 128 | > 128 | 128 (≈ 475 µM) | 128 (≈ 475 µM) | 128 (≈ 475 µM) |  | > 128 |  |  |
| CCCCCCCCCCCCCCCCCc1nnc2ccncc2n1 | 128 (≈ 345 µM) | > 128 | 128 (≈ 345 µM) | 128 (≈ 345 µM) | > 128 | 128 (≈ 345 µM) |  |  | 128 (≈ 345 µM) |  |  |  |  |
| CC(C)(C)c1ccc(-c2nnc3ccncc3n2)cc1 | 128 (≈ 484 µM) | > 128 | 128 (≈ 484 µM) | 128 (≈ 484 µM) | > 128 | 128 (≈ 484 µM) |  |  | 128 (≈ 484 µM) |  |  |  |  |
| c1ccc(-c2ccc(-c3nnc4ccncc4n3)cc2)cc1 |  | > 128 | 128 (≈ 450 µM) | 128 (≈ 450 µM) | > 128 | 128 (≈ 450 µM) |  |  | 128 (≈ 450 µM) | 64 (≈ 225 µM) |  |  |  |
| c1ccc2c3c(cnc2c1)NC1(CCCCC1)N=N3 | 128 (≈ 507 µM) |  | 128 (≈ 507 µM) | 128 (≈ 507 µM) |  | 128 (≈ 507 µM) | 64 (≈ 254 µM) | 64 (≈ 254 µM) |  |  | 128 (≈ 507 µM) |  |  |
| CC1(C)N=Nc2ccncc2N1 | 128 (≈ 789 µM) |  | 128 (≈ 789 µM) | 128 (≈ 789 µM) |  | 128 (≈ 789 µM) | 128 (≈ 789 µM) | 128 (≈ 789 µM) |  |  | 128 (≈ 789 µM) |  |  |
| CCOc1ccc(-c2nnc3ccncc3n2)cc1 |  | > 128 | 64 (≈ 254 µM) | 64 (≈ 254 µM) | > 128 | 64 (≈ 254 µM) |  |  | 128 (≈ 507 µM) | 64 (≈ 254 µM) |  |  |  |
| c1ccc2cc(-c3nnc4ccncc4n3)ccc2c1 | 128 (≈ 496 µM) | > 128 | 128 (≈ 496 µM) | 128 (≈ 496 µM) | > 128 | 128 (≈ 496 µM) |  |  | 128 (≈ 496 µM) |  |  |  |  |
| c1cc2nnc(C3CCCC3)nc2cn1 |  | 32 (≈ 160 µM) | 16 (≈ 79.9 µM) |  | 16 (≈ 79.9 µM) | 64 (≈ 320 µM) |  |  | 4 (≈ 20 µM) |  |  | 16 (≈ 79.9 µM) | 8 (≈ 40 µM) |

The remaining lines, values ahead:

| MIC (Aspergillus niger [1]) [µg/mL] | MIC (Candida albicans [2]) [µg/mL] | MIC (Kluyveromyces marxianus) [µg/mL] | MIC (Candida albicans [3]) [µg/mL] | MIC (Diutina rugosa) [µg/mL] | MIC (Candida tropicalis) [µg/mL] | MIC (Trichophyton benhamiae) [µg/mL] | MIC (Trichophyton rubrum) [µg/mL] | MIC (Mucor fragilis) [µg/mL] | MIC (Aspergillus niger [4]) [µg/mL] | MIC (Candida parapsilosis) [µg/mL] | MIC (Aspergillus niger [5]) [µg/mL] | MIC (Candida albicans [6]) [µg/mL] | SMILES |
| --- | --- | --- | --- | --- | --- | --- | --- | --- | --- | --- | --- | --- | --- |
| 128 (≈ 618 µM) | 128 (≈ 618 µM) | 128 (≈ 618 µM) | 64 (≈ 309 µM) | 128 (≈ 618 µM) | 128 (≈ 618 µM) |  | 64 (≈ 309 µM) |  |  |  |  |  | c1ccc(-c2nnc3ccccc3n2)cc1 |
| 32 (≈ 123 µM) | 32 (≈ 123 µM) | 8 (≈ 30.7 µM) | 8 (≈ 30.7 µM) | 32 (≈ 123 µM) | 8 (≈ 30.7 µM) |  |  | 32 (≈ 123 µM) |  |  |  |  | c1ccc2nc(-c3nnc4ccncc4n3)cnc2c1 |
| 32 (≈ 186 µM) | 64 (≈ 372 µM) | 16 (≈ 92.9 µM) | 16 (≈ 92.9 µM) | 64 (≈ 372 µM) | 32 (≈ 186 µM) |  |  | 16 (≈ 92.9 µM) |  |  |  |  | c1cc2nnc(C3CC3)nc2cn1 |
|  |  | 32 (≈ 242 µM) | 64 (≈ 484 µM) |  | 64 (≈ 484 µM) | 32 (≈ 242 µM) | 32 (≈ 242 µM) |  |  | 32 (≈ 242 µM) | 16 (≈ 121 µM) |  | c1cnc2nncnc2c1 |
|  | 16 (≈ 79.5 µM) | 128 (≈ 636 µM) | 64 (≈ 318 µM) | 16 (≈ 79.5 µM) | 128 (≈ 636 µM) |  |  | 64 (≈ 318 µM) | 64 (≈ 318 µM) |  |  |  | CN(C)/C=C/c1nnc2ccncc2n1 |
|  |  | 32 (≈ 163 µM) | 32 (≈ 163 µM) |  | 32 (≈ 163 µM) | 32 (≈ 163 µM) | 32 (≈ 163 µM) |  |  | 32 (≈ 163 µM) | 16 (≈ 81.5 µM) |  | Cc1nnc2c(cnc3ccccc32)n1 |
|  | 32 (≈ 172 µM) | 16 (≈ 85.9 µM) |  | 32 (≈ 172 µM) | 32 (≈ 172 µM) |  |  | 16 (≈ 85.9 µM) |  |  | 16 (≈ 85.9 µM) | 8 (≈ 43 µM) | c1cc2nnc(C3CCC3)nc2cn1 |

Source: ChEMBL document CHEMBL1124369, “Pyrido[3,4-e]-1,2,4-triazines and related heterocycles as potential antifungal agents” (1989)
